From ChEMBL document CHEMBL4028901, “Novel Antitubercular 6-Dialkylaminopyrimidine Carboxamides from Phenotypic Whole-Cell High Throughput Screening of a SoftFocus Library: Structure-Activity Relationship and Target Identification Studies” (J Med Chem, 2017)
Values after ≈ are worked out from the molar mass of the structure shown.

Assays:
[1] = tested on: Mycobacterium tuberculosis; test: Antibacterial activity against cytochrome bd oxidase knockout GFP-fused Mycobacterium tuberculosis H37RvMA grown in GAST/Fe medium measured on day 7 and day 14 post inoculation by fluorescence plate reader assay; type: functional
[2] = tested on: Mycobacterium tuberculosis; test: Antibacterial activity against cytochrome bd oxidase knockout GFP-fused Mycobacterium tuberculosis H37RvMA grown in 7H9/GLU/ADC medium measured on day 7 and day 14 post inoculation by fluorescence plate reader assay; type: functional; settings: Mycobacterium tuberculosis, H37RvMA; read-out: MIC99
[3] = Kinetic solubility of the compound in pH 7.4 solution at 10 to 220 uM after 2 hrs by shake flask method; type: physicochemical; settings: buffer, pH 7.4, 2 h, 220 µM
[4] = tested on: Mycobacterium tuberculosis; test: Antibacterial activity against Mycobacterium tuberculosis H37RvMA grown in 7H9/ADC medium measured 7 to 14 days post inoculation by broth microdilution method; type: functional
[5] = tested on: Mycobacterium tuberculosis; test: Antibacterial activity against Mycobacterium tuberculosis H37RvMA grown in GAST/Fe medium measured 7 to 14 days post inoculation by broth microdilution method; type: functional
How it was run: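 H37RvMa grown to OD600 0.6–0.7, diluted 1:100 in GAST/Fe. Compounds two-fold serially diluted from a top concentration of 640 μM, in duplicate. Incubated at 37 °C with humidification.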

[6] = tested on: Vero; test: Cytotoxicity against African green monkey Vero cells assessed as reduction in cell viability by MTT assay; type: cell-based; settings: Chlorocebus sabaeus
How it was run: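 MTT assay in Vero cells, samples in triplicate on one occasion. Stocks at 20 mg/mL in DMSO, diluted in complete medium as 10-fold serial dilutions over 6 concentrations. Emetine used as reference. IC50 derived by non-linear dose-response curve fitting.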

[7] = Kinetic solubility of the compound in fasted-state simulated intestinal fluid at 10 to 220 uM at pH 6.5 after 2 hrs by shake flask method; type: physicochemical; settings: read-out: Kinetic_solubility
How it was run: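 Miniaturised shake flask. 10 mM DMSO stocks spiked 1:50 into duplicate FaSSIF (pH 6.5), 2% final DMSO. Shaken 2 h at 25 °C, filtered, analysed by HPLC-DAD against calibration standards (10–220 μM).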

[8] = Lipophilicity, log P of the compound at 100 uM at pH 7.4 after 3 hrs by shake-flask method; type: physicochemical; settings: buffer
How it was run: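 Shake-flask method run in triplicate. A 10 mM stock was spiked into a 1:1 mixture of phosphate buffer (pH 7.4) and n-octanol, then shaken at 1500 rpm on an orbital shaker for 3 h at room temperature.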

[9] = tested on: Mycobacterium tuberculosis; test: Antibacterial activity against Mycobacterium tuberculosis H37Rv grown in middlebrook 7H9 medium measured on day 7 and 14 by MABA assay; type: functional; settings: 168 h
[10] = tested on: Mycobacterium tuberculosis; test: Antibacterial activity against Mycobacterium tuberculosis […] SAWC1125 grown in middlebrook 7H9 medium measured on day 7 and 14 by MABA assay; type: functional; settings: 168 h
How it was run: (§1)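 Clinical M. tuberculosis strains tested by broth microdilution in 7H9 medium. On days 7 and 14, Alamar Blue added and plates reincubated 24 h at 37 °C. Colour read by eye (blue means no growth, pink means growth). MIC90 is the lowest concentration with no colour change.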

[11] = tested on: Mycobacterium tuberculosis; test: Antibacterial activity against Mycobacterium tuberculosis […] SAWC3933 grown in middlebrook 7H9 medium measured on day 7 and 14 by MABA assay; type: functional; settings: 168 h; how it was run: as §1
[12] = tested on: Mycobacterium tuberculosis; test: Antibacterial activity against Mycobacterium tuberculosis […] SAWC3385 grown in middlebrook 7H9 medium measured on day 7 and 14 by MABA assay; type: functional; settings: 168 h; how it was run: as §1
[13] = tested on: Mycobacterium tuberculosis; test: Antibacterial activity against Mycobacterium tuberculosis […] SAWC3200 grown in middlebrook 7H9 medium measured on day 7 and 14 by MABA assay; type: functional; settings: 168 h; how it was run: as §1
[14] = tested on: Mycobacterium tuberculosis; test: Antibacterial activity against Mycobacterium tuberculosis […] SAWC3388 grown in middlebrook 7H9 medium measured on day 7 and 14 by MABA assay; type: functional; settings: 168 h; how it was run: as §1
[15] = tested on: Mycobacterium tuberculosis; test: Antibacterial activity against Mycobacterium tuberculosis […] SAWC3906 grown in middlebrook 7H9 medium measured on day 7 and 14 by MABA assay; type: functional; settings: 168 h; how it was run: as §1
[16] = tested on: Liver; test: Metabolic stability in rat liver microsomes assessed as compound remaining at 0.1 uM after 30 mins by LC-MS/MS analysis; type: ADME, microsome; settings: 0.5 h
How it was run: (§2)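 Compound at 0.1 μM incubated in duplicate with mouse, rat or pooled human liver microsomes (0.4 mg/mL) at 37 °C. Run with and without 1 mM NADPH, sampled at predetermined time points.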

[17] = tested on: Plasma; test: Fraction unbound in human plasma at 5 uM pre-incubated for 1 hr by ultra-centrifugation and LC-MS/MS method; type: ADME, cell-free
How it was run: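 Pooled human plasma spiked to 5 μM and pre-incubated 1 h at 37 °C. Duplicate aliquots ultracentrifuged 4 h at 37 °C; an unspun aliquot served as the total sample. Analyte measured by LC-MS/MS.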

[18] = tested on: Liver; test: Metabolic stability in human liver microsomes assessed as compound remaining at 0.1 uM after 30 mins by LC-MS/MS analysis; type: ADME, microsome; settings: 0.5 h; how it was run: as §2
[19] = tested on: Liver; test: Metabolic stability in mouse liver microsomes assessed as compound remaining at 0.1 uM after 30 mins by LC-MS/MS analysis; type: ADME, microsome; settings: 0.5 h; how it was run: as §2
[20] = tested on: Mus musculus; test: Apparent elimination half life in C57/BL6 mouse at 20 mg/kg, po measured up to 24 hrs post dose by LC-MS/MS analysis; type: ADME, organism-based; settings: in vivo
How it was run: (§3)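 Male mice, 3 per route, not fasted, free access to water. Oral dose given as aqueous suspension in 0.5% (w/v) hydroxypropyl methylcellulose with 0.4% (v/v) Tween 80. Blood drawn into heparinised tubes at 0.5, 1, 3, 5, 8, 12 and 24 h, kept below -15 °C, protein-precipitated with ice-cold acetonitrile. Quantified by LC-MS/MS against standards made in drug-free mouse blood.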

[21] = tested on: Mus musculus; test: Cmax in C57/BL6 mouse at 20 mg/kg, po measured up to 24 hrs post dose by LC-MS/MS analysis; type: ADME, organism-based; design: dose 20 mg/kg, route oral; settings: in vivo; how it was run: as §3
[22] = tested on: Mus musculus; test: AUC (0 to infinity) in C57/BL6 mouse at 20 mg/kg, po measured up to 24 hrs post dose by LC-MS/MS analysis; type: ADME, organism-based; design: dose 20 mg/kg, route oral, time infinity; settings: in vivo; how it was run: as §3
[23] = tested on: Mus musculus; test: Oral bioavailability in C57/BL6 mouse at 20 mg/kg measured up to 24 hrs post dose by LC-MS/MS analysis; type: ADME, organism-based; settings: in vivo; how it was run: as §3
[24] = tested on: Mus musculus; test: Apparent elimination half life in C57/BL6 mouse at 5 mg/kg, iv measured up to 24 hrs post dose by LC-MS/MS analysis; type: ADME, organism-based; settings: in vivo
How it was run: (§4)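 Male mice, 3 animals, not fasted, given an IV bolus in 10% DMSO, 50% propylene glycol/ethanol (4:1) and 40% polyethylene glycol or water. Blood sampled into heparinised tubes at 0.17, 0.5, 1, 3, 5, 8, 12 and 24 h, stored frozen, precipitated with ice-cold acetonitrile. Measured by LC-MS/MS with internal standards against blood-matrix calibration standards.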

[25] = tested on: Mus musculus; test: Volume of distribution in C57/BL6 mouse at 5 mg/kg, iv measured up to 24 hrs post dose by LC-MS/MS analysis; type: ADME, organism-based; settings: in vivo; how it was run: as §4
[26] = tested on: Mus musculus; test: AUC (0 to infinity) in C57/BL6 mouse at 5 mg/kg, iv measured up to 24 hrs post dose by LC-MS/MS analysis; type: ADME, organism-based; design: dose 5 mg/kg, route intravenous, time infinity; settings: in vivo; how it was run: as §4
[27] = tested on: Mus musculus; test: Tmax in C57/BL6 mouse at 20 mg/kg, po measured up to 24 hrs post dose by LC-MS/MS analysis; type: ADME, organism-based; settings: in vivo; how it was run: as §3

Structure (SMILES)	MIC99 [1] [µM]	MIC99 [2] [µM]	Kinetic_solubility [3] [µM]	MIC99 [4] [µM]	MIC99 [5] [µM]	IC50 [6] [µM]	solubility kinetic at 2 h [7] [µM]	logD at 3 h, 100 µM [8]	Stability [16] [%]	Fu [17] [%]	Stability [18] [%]	Stability [19] [%]	betat1/2(app) [20] [h]	Cmax [21] [nM]	AUC [22] [µM·min]	F [23] [%]	betat1/2(app) [24] [h]	Vd [25] [L/kg]	AUC [26] [µM·min]	further results
CN(Cc1ccc(C(F)(F)F)cc1)c1cc(C(=O)NC2CCCCC2)ncn1	12 (≈ 4.71 µg/mL)	> 125	5	–	–	–	–	–	–	–	–	–	–	–	–	–	–	–	–	–
CN(Cc1ccc(S(C)(=O)=O)cc1)c1cc(C(=O)Nc2ccccc2)ncn1	> 125	> 125	10	–	–	–	–	–	–	–	–	–	–	–	–	–	–	–	–	–
CN1CCN(c2ccc(NC(=O)c3cc(N(C)Cc4ccc(C(F)(F)F)cc4)ncn3)cc2)CC1	–	–	< 5	3.13 (≈ 1.52 µg/mL)	1.25 (≈ 0.606 µg/mL)	161	150 (≈ 72.7 µg/mL)	5	37	0.14	57	21	15.8	420	564	26	10.3	21.8	540	MIC90 [9]: 1.25 to 2.5 µM (≈ 0.606 to 1.21 µg/mL); MIC90 [10]: 2.5 to 5 µM (≈ 1.21 to 2.42 µg/mL); MIC90 [11]: 1.25 to 2.5 µM (≈ 0.606 to 1.21 µg/mL); MIC90 [12]: 1.25 µM (≈ 0.606 µg/mL); MIC90 [13]: 1.25 µM (≈ 0.606 µg/mL); MIC90 [14]: 1.25 to 2.5 µM (≈ 0.606 to 1.21 µg/mL); MIC90 [15]: 0.31 to 0.63 µM (≈ 0.15 to 0.305 µg/mL)
CN(Cc1ccc(C(F)(F)F)nc1)c1cc(C(=O)Nc2ccccc2)ncn1	–	–	–	37 (≈ 14.3 µg/mL)	10 (≈ 3.87 µg/mL)	258	< 5	3.7	72	0.05	85	87	7.2	3400	1999	42	0.7	0.7	1179	Tmax [27]: 4 h
